Laboratory results taken from ChEMBL document CHEMBL3576859, “Novel benzamide-based histamine h3 receptor antagonists: the identification of two candidates for clinical development” (ACS Med Chem Lett, 2015).
pIC50, pKi: −log10 of the molar value.

Experiments:
[1] = Clearance in Sprague-Dawley rat; type: ADME, organism-based; details: in vivo
[2] = Oral bioavailability in Sprague-Dawley rat at 10 mg/kg; type: ADME, organism-based; details: in vivo
[3] = target: Voltage-gated inwardly rectifying potassium channel KCNH2 (Homo sapiens, UniProt Q12809); test: Displacement of [3H]-astemizole from human ERG expressed in HEK293 cells after 60 mins by scintillation counting analysis; type: cell-based
[4] = Volume of distribution at steady state in Sprague-Dawley rat; type: ADME, organism-based; details: in vivo, read-out: Vdss
[5] = Half life in Sprague-Dawley rat at 1 mg/kg, iv; type: ADME, organism-based; details: in vivo
[6] = Apparent permeability across basolateral to apical side in human Caco2 cells at 10 uM […] by LC/MS/MS analysis; type: ADME, cell-based; details: Caco-2
Procedure, shortened: (§1)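 Caco-2 monolayer permeability measured in both directions, apical-to-basolateral and basolateral-to-apical. Reported as P_app (×10−⁶ cm/s), given as A−B/B−A pairs.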

[7] = Drug uptake in Sprague-Dawley rat brain at 3 mg/kg, po measured at 1 hr; type: ADME, organism-based; details: read-out: Drug uptake
Procedure, shortened: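 Rats dosed orally at 3 mg/kg. Brain drug concentration (μM) measured at 1 h post-dose.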

[8] = target: Voltage-gated L-type calcium channel (Rattus norvegicus, UniProt P22002+Q02485+P27732); test: Binding affinity to rat L-type calcium channel at 1 uM
[9] = tested on: Rattus norvegicus; test: Ex vivo histamine H3 receptor occupancy in Sprague-Dawley rat striatum at 3 mg/kg, po measured at 1 hr by autoradiographic analysis; type: functional
Procedure, shortened: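 After a 3 mg/kg oral dose in rats, ex vivo H3 receptor occupancy was determined by autoradiography at 1 h. Values are mean ± SD.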

[10] = Apparent permeability across apical to basolateral side in human Caco2 cells at 10 uM after 60 mins by LC/MS/MS analysis; type: ADME, cell-based; details: Caco-2; procedure, shortened: as §1
[11] = Metabolic stability in human liver microsomes assessed as compound remaining at 1 uM after 15 mins; type: ADME; details: read-out: Stability
Procedure, shortened: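 Compound incubated with human liver microsomes for 15 min. Read-out is percent parent remaining.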

[12] = Metabolic stability in Sprague-Dawley rat liver microsomes assessed as compound remaining at 1 uM after 15 mins; type: ADME; details: read-out: Stability
Procedure, shortened: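 Rat liver microsomes incubated with compound for 15 min. Stability expressed as percent of parent remaining.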

[13] = target: Histamine H3 receptor (Homo sapiens, UniProt Q9Y5N1); test: Displacement of N-[3H]methylhistamine from human histamine H3 receptor expressed in human SK-N-MC cells after 45 mins; type: cell-based
Histamine H3 receptor, sequence (Q9Y5N1 whole entry): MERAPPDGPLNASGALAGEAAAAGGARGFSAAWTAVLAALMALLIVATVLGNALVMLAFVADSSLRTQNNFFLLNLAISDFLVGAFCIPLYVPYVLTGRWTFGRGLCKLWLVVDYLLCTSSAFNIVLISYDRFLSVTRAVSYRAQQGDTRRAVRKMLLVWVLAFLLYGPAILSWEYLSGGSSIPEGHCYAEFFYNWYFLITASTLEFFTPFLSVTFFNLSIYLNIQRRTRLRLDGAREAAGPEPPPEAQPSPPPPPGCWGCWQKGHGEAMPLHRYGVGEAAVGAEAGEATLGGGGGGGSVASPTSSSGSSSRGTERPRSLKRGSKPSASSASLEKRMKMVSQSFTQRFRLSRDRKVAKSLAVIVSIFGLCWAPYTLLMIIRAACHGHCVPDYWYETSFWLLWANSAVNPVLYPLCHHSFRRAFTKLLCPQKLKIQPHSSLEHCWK

Voltage-gated inwardly rectifying potassium channel KCNH2, sequence (Q12809 whole entry): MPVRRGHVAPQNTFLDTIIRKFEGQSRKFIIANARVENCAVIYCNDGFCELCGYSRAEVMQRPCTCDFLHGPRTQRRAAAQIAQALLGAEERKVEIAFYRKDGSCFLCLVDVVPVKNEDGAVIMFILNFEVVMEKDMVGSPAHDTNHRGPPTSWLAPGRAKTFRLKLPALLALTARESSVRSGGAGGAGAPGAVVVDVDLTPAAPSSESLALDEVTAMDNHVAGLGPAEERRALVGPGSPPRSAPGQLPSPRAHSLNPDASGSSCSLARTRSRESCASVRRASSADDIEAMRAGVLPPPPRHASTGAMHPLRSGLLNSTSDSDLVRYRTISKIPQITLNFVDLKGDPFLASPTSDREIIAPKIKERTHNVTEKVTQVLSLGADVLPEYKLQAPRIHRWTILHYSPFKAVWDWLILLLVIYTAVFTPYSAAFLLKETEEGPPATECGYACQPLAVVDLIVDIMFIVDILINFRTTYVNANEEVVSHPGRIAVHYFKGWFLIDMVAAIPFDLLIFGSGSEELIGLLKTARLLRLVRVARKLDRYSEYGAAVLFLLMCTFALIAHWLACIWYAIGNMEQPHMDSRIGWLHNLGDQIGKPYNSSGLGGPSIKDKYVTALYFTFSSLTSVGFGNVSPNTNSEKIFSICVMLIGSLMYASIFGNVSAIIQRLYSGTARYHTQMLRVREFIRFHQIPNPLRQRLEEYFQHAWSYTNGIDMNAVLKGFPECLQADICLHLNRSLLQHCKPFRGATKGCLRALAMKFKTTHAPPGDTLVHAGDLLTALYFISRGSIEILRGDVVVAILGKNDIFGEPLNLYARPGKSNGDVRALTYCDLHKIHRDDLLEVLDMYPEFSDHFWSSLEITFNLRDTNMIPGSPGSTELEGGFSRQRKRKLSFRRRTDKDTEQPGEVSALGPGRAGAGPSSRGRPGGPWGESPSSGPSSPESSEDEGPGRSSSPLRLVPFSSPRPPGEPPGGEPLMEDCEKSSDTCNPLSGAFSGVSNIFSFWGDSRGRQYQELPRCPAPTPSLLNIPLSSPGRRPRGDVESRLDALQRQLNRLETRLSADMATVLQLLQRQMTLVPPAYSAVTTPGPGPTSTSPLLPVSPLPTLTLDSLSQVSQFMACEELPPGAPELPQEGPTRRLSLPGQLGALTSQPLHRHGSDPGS

Structure (SMILES)	clearance [1] [mL/min/kg]	bioavailability [2] [%]	pIC50 [3]	Vd [4] [L/kg]	half-life [5] [h]	Papp B→A at 10 µM [6] [×10⁻⁶ cm/s]	concentration at 1 h [7] [nM]	Activity [8]	Occ [9] [%]	Papp A→B at 1 h, 10 µM [10] [×10⁻⁶ cm/s]	remaining at 0.25 h, 1 µM [11] [%]	remaining at 0.25 h, 1 µM [12] [%]	pKi [13]
O=C(c1ccc(CN2CCC(F)CC2)cc1)N1CCN(C2CCC2)CC1	113	31	< 5.00	20.3	2.1								
CC(C)N1CCN(C(=O)c2ccc(CN3CCCCC3)cc2)CC1	26.1	52	< 4.52	39.4	20	14.8	480	Not Active	90	12.4			
CC(C)N1CCN(C(=O)c2ccc(CN3CCC(F)CC3)cc2)CC1	44.2	17		29.2	7.6		1820		92		84.8	50	8.82
